Screens: PubChem, several laboratories
SENP1 inh – inhibitors of human SENP1 SUMO protease catalytic domain; recombinant SENP1 catalytic domain, CyPet-SUMO1-YPet FRET cleavage; inhibition, % at 10 µM; 360,000 tested, 0.21% active;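 active means inhibition at least 30% at 10 µM, raw YFP signal under a set limit, fluorescence ratio 0.5 to 1.5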
Target sequence (Q9P0U3 419-644 limits assumed): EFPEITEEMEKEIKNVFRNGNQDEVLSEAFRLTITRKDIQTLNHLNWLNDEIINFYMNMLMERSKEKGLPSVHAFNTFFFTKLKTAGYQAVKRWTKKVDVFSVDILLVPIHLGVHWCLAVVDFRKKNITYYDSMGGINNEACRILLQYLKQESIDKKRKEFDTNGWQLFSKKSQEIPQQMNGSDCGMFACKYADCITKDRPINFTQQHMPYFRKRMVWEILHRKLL
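Material – human SENP1 catalytic domain · Input – SENP1 enzyme, 20 pM final · Compound dosing – single concentration of 10 µM compound, 0.5% DMSO final · Timing – enzyme reaction for 50 min at room temperature, dark · Measured by – FRET fluorescence in CFP and YFP emission channels · Control set – no-enzyme wells low, DMSO-plus-enzyme wells high control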
HNF4A DNA FP – change in binding of human HNF4 alpha to DNA; AID 1224865; P41235; 360,000 tested, 0.3% active; HNF4a-FITC DNA binding, fluorescence polarization, 1 h; activity change, % at 10 µM; in the data active means activity change above about 30%, passing the limit was not always enough
Target sequence (P41235 whole entry, looked up): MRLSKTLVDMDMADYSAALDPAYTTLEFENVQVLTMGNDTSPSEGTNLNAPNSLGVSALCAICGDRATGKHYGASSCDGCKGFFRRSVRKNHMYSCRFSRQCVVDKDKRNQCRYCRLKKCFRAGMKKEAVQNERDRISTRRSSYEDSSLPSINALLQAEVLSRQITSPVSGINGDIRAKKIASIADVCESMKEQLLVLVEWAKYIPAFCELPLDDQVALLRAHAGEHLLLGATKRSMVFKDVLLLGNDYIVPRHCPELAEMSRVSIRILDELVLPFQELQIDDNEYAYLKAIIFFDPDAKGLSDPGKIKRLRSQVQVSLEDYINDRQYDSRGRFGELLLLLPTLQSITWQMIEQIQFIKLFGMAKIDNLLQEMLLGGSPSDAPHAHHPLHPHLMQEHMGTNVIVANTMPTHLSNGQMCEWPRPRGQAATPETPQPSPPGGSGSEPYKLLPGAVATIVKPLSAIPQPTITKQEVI
Rpn11 block – Rpn11 (human) deubiquitinase inhibition; O00487; human 26S proteasome, Ub4-pepOG fluorescence polarization; 20S core pre-blocked with epoxomicin; inhibition, % at 20 µM; 360,000 tested, 0.59% active; AID 588493;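 active means inhibition at 20 µM, scaled to each plate's controls, above about 33%, limit read from the data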
TPT1 inhibitor – blocks Candida albicans tRNA 2'-phosphotransferase; recombinant caTPT1, FP RNA substrate dephosphorylation; inhibition, % at 5 µM; 300,000 tested, 0.81% active;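 active means inhibition above the mean of all tested compounds plus 3 SD, set per screening campaign, cut at about 24% in these data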
CSN deneddyl inh – CSN deneddylation inhibition | Q92905 | Purified CSN, SCF-Nedd8-OG deneddylation, fluorescence polarization | inhibition, % at 12.5 µM | 360,000 tested, 0.38% active | AID 651999;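 active means pattern-corrected inhibition above about 35%, with an unprinted fluorescence ratio check between 0.5 and 1.5, limit read from the data, passing the limit was not always enough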
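Test system: Human Csn5 produced in HEK293T cells | Compound: 12.5 µM single point | Times: 90 min, room temperature | Signal: Fluorescence polarization readout | Read-out basis: % inhibition of substrate cleavage by Csn5 | Controls: no-enzyme wells high, enzyme-with-substrate wells low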
SENP1 inh conf – SENP1 (human) inhibition, single concentration confirmation; 520 tested, 34% active; recombinant SENP1, CyPet-SUMO1-YPet FRET cleavage; inhibition, % at 10 µM; shares compounds with SENP1 inh; in the data active means inhibition mostly above about 35%, no sharp cut-off; inactive means mostly below about 32%
SENP1 kin conf – confirmation of human SENP1 SUMO protease inhibitors, kinetic. shares compounds with SENP1 inh. recombinant SENP1, CyPet-SUMO1-YPet FRET kinetic cleavage. 520 tested, 26% active. inhibition, % at 10 µM. AID 651690; in the data active means inhibition mostly above about 32%, no sharp cut-off; inactive means mostly below about 29%
Of the large screens only hits and unclear results are named; the others gave an inactive call (follow-up assays come after a bar, where shown); ! = a repeat was not active. Only some compounds are listed: those with a hit (about 1.6% of all), similar ones and a draw of the others.

CCN1CCN(Cc2c(C(=O)N/N=C(\C)c3ccc(Cl)c(Cl)c3)nnn2-c2nonc2N)CC1	none (no result: SENP1 inh, HNF4A DNA FP, Rpn11 block, CSN deneddyl inh)
O=[N+]([O-])c1ccc(-c2cn(-c3ccccc3F)c(=S)[nH]2)cc1	SENP1 inh 30 | SENP1 inh conf inactive | SENP1 kin conf inactive
CC#CC[N+](C)(C)CCCCCCCC	none
Cc1cc(=O)oc2cc(OCC(=O)c3ccccc3)ccc12	none
O=C1CC(c2ccccc2)c2ccccc21 (centres undefined)	none
CCN(CC1CCCO1)C(=O)CCc1nnc(CCc2ccccc2OC)o1 (centres undefined)	none
CC(=O)Nc1ccc(NC(=O)C(C)Oc2ccc(Cl)cc2Cl)cc1 (centres undefined)	none
Cc1ccc(C(=O)C[n+]2cccc3ccccc32)cc1	SENP1 inh 30 | SENP1 inh conf inactive | SENP1 kin conf inactive
O=c1[nH]c(-c2ccc(F)cc2)nc2c1sc(=S)n2-c1ccccc1	none
Nc1ccc2c(c1)C(=O)N(CC1CCCO1)C2=O (centres undefined)	SENP1 inh 62 | SENP1 inh conf 65 | SENP1 kin conf 48
COC(=O)C1=CN(c2ccc(N3CCOCC3)cc2)C(N)=C(C#N)C1c1cccc(F)c1 (centres undefined)	none (no result: Rpn11 block, TPT1 inhibitor)
COc1ccc(NC(=O)CCC(=O)c2ccc(-c3ccccc3)cc2)cc1	SENP1 inh 40 | SENP1 inh conf inactive | SENP1 kin conf inactive
COc1ccc(N2CCN(C(=O)c3ccc(CSc4ccccc4)cc3)CC2)cc1	none
CN1Cc2c(N)cccc2C(c2ccccc2)C1 (centres undefined)	SENP1 inh 74! | SENP1 inh conf 67 | SENP1 kin conf 45
O=C1C=C(c2cccc(Cl)c2O)C[C@@H](c2ccc3c(c2)OCO3)C1	SENP1 inh 50 (no result: TPT1 inhibitor) | SENP1 inh conf 95 | SENP1 kin conf 77
Cc1cc(C)n2c(Nc3c(C)cccc3C)c(-c3cccnc3)nc2n1	SENP1 inh 64 (no result: Rpn11 block, TPT1 inhibitor) | SENP1 inh conf 39 | SENP1 kin conf inactive
COc1ccc(Cc2noc(=O)[nH]2)cc1	none (no result: TPT1 inhibitor)
CCN(CC(=O)Nc1ccc(NC(C)=O)cc1)C(=O)CSc1ncnc2sc(C)c(C)c12	SENP1 inh 41 | SENP1 inh conf 89 | SENP1 kin conf 68
O=C(c1ccccn1)N1CCCC(N2CCN(c3cccc(C(F)(F)F)c3)CC2)C1 (centres undefined)	none
Cc1c(-n2cc(C(=O)c3cc(Cl)ccc3O)cc(C#N)c2=O)c(=O)n(-c2ccccc2)n1C	SENP1 inh 61 | SENP1 inh conf 53 | SENP1 kin conf 40
Cc1ccc(C(=O)CCC(=O)OCC(=O)Nc2ccccc2SCC#N)cc1	SENP1 inh 46 (no result: TPT1 inhibitor) | SENP1 inh conf inactive | SENP1 kin conf inactive
COc1cc([C@H]2c3c(cc(OC)c(O)c3OC)C[C@@H](CO)[C@@H]2CO[C@@H]2O[C@H](CO)[C@@H](O)[C@H](O)[C@H]2O)cc(OC)c1O	SENP1 inh 40 | SENP1 inh conf 33 | SENP1 kin conf inactive
O=C(C[n+]1cccc2ccccc21)c1ccc(Br)cc1	SENP1 inh 57 (not shown: Rpn11 block) | SENP1 inh conf inactive | SENP1 kin conf inactive
OCCNC(=S)Nc1ccc2nsnc2c1	SENP1 inh 36 | SENP1 inh conf inactive | SENP1 kin conf inactive
CCCCNc1c(-c2cccnc2)nc2nc(C)cc(C)n12	SENP1 inh 36 (no result: Rpn11 block, TPT1 inhibitor) | SENP1 inh conf inactive | SENP1 kin conf inactive
COc1ccc(-c2nc3oc4cc(OC)ccc4c(=O)c3c(=O)n2Cc2ccco2)cc1	none
CCN(C(=O)N1CCOCC1)c1ccccc1C	none
Cc1nc(C)c(C(=O)OCC(=O)Nc2ccccc2SCC#N)s1	SENP1 inh 45 (no result: TPT1 inhibitor) | SENP1 inh conf inactive | SENP1 kin conf inactive
CN(C(=O)CC1C(=O)NCCN1Cc1ccc(F)c(F)c1)C1CCOCC1 (centres undefined)	none
Cc1ccc2n(n1)c(=O)c(Cc1ccccc1)c([O-])[n+]2-c1ccccc1	SENP1 inh 35 | SENP1 inh conf 53 | SENP1 kin conf 35
Clc1ccc(-c2ccc(C=Nc3ccc(N4CCOCC4)cc3)o2)c(Cl)c1	SENP1 inh 32 | SENP1 inh conf inactive | SENP1 kin conf inactive
CC(C)CCN1CCNC(=O)C1CC(=O)N(C)CCCN1CCOCC1 (centres undefined)	none
Cc1cc2c(C)nc(N/N=C/c3ccc([N+](=O)[O-])cc3)nc2o1	SENP1 inh 36 | SENP1 inh conf inactive | SENP1 kin conf inactive
CCc1ccc(CNC(=O)CCCC(=O)n2nc(C)c3ccccc32)cc1	none
Cc1ccc(N(C(=O)c2csnn2)C(C(=O)NC2CCCCC2)c2ccccn2)cc1 (centres undefined)	none
COc1ccc(CCNC(=O)c2cc3ccc(Cl)cc3nc2N)cc1	none (no result: Rpn11 block, TPT1 inhibitor)
O=C(C[n+]1cc(Br)cc2ccccc21)c1ccc(Cl)cc1	SENP1 inh 44 | SENP1 inh conf inactive | SENP1 kin conf inactive
CC1CC(C)CN(CCCNS(=O)(=O)c2ccc3c(c2)oc(=O)n3C)C1 (centres undefined)	SENP1 inh 33 (no result: TPT1 inhibitor) | SENP1 inh conf inactive | SENP1 kin conf inactive
C[C@@H]1CN([C@H](C)CO)C(=O)c2cc(-c3ccc(C(=O)N(C)C)cc3)cnc2O[C@@H]1CN(C)C(=O)c1cccnc1	none (no result: TPT1 inhibitor)
C[C@@H]1CCCCO[C@H](CN(C)C(=O)C2CCCCC2)[C@@H](C)CN([C@H](C)CO)C(=O)c2cc(N(C)C)ccc2O1	none (no result: TPT1 inhibitor)
COc1ccccc1C(C(=O)c1ccccc1)c1ccc(O)cc1 (centres undefined)	none (no result: Rpn11 block, TPT1 inhibitor)
Cc1cc2cc(C#N)c(SCC(=O)Nc3nonc3C)nc2cc1C	SENP1 inh 65 | SENP1 inh conf inactive | SENP1 kin conf inactive
COc1c(O)cccc1[C@H](O)C1CCN(CCc2ccc(F)cc2)CC1	SENP1 inh 30 | SENP1 inh conf inactive | SENP1 kin conf inactive
C=C(C)[C@@H]1CC=C(CN2CCC(CCOC)(C(=O)OCC)CC2)CC1	none
CN1C(=O)/C(=C/c2coc3ccc(O)cc3c2=O)SC1=S	none
CC1=Nc2ccccc2N=C(N)C1c1ccccc1 (centres undefined)	SENP1 inh 36 | SENP1 inh conf inactive | SENP1 kin conf inactive
CCOC(=O)c1sc2nc(N3CCOCC3)c3c(c2c1N)CCCC3	none
CCN1C(=O)c2cccc3c(NC(=O)c4cccc(N5C(=O)CCC5=O)c4)ccc1c23	SENP1 inh 58 | SENP1 inh conf 44 | SENP1 kin conf inactive
NC(=O)C[n+]1cccc2ccccc21	SENP1 inh 39 | SENP1 inh conf inactive | SENP1 kin conf inactive
CN(C)c1ccc(/C=C/c2ccc3ccccc3[n+]2C)cc1	none
O=C1C2C(c3ccccc3)C=CC(c3ccccc3)C2C(=O)N1c1ccccn1 (centres undefined)	SENP1 inh 41 | SENP1 inh conf 54 | SENP1 kin conf 46
CC(C)(C)NC(=O)C(c1ccncc1)n1c(-c2ccc(C(F)(F)F)cc2)nc2ccccc21 (centres undefined)	none (no result: Rpn11 block, TPT1 inhibitor)
Clc1ccccc1N=Nc1ccccn1	SENP1 inh 58 (no result: TPT1 inhibitor) | SENP1 inh conf inactive | SENP1 kin conf inactive
